# Screening data (PubChem)
# The list is not random: actives were taken first. Their share in the collection is about 3.5%.
# MrgX1 agonist: agonists of human MrgX1 receptor, primary screen, HEK293 cells, Fluo-4 calcium flux; Mas-related G-protein coupled receptor member X1 (Homo sapiens), Q96LB2; Fluo-4 calcium fluorescence, agonist mode; stronger effect = higher value; B-score at 10 µM; 310,000 compounds, 0.44% hits;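 active = calcium response B-score plate-corrected fluorescence ratio at least 3 library SD, with starting fluorescence B-score inside 5 SD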
#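 Material: HEK293 cells stably expressing human MrgX1 receptor | Quantity: 15,000 cells per well | Times: Cells plated overnight, dye loaded 0.5 h 37 °C, 0.5 h room temperature | Measured by: Kinetic Fluo-4 NW fluorescence of intracellular calcium | Control set: Positive and negative controls per plate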
# MrgX1 PAM: positive allosteric modulators of MrgX1, primary screen, HEK293 cells, Fluo-4 calcium flux | B-score at 10 µM | 310,000 compounds, 0.63% hits | FDSS; stronger effect = higher value | Mas-related G-protein coupled receptor member X1 (Homo sapiens), Q96LB2;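 active = plate-corrected calcium response at least 3 library SD above typical, normal starting fluorescence, not activating the receptor alone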;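 note: compound read alongside a low EC10 to EC30 dose of BAM8-22 agonist; peak minus trough fluorescence over baseline measured at the second addition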
# RGS4 act: RGS4 potentiators or activators, primary screen, cell-based, HEK293 M3R inducible RGS4, calcium flux; carbachol calcium flux Fluo4; stronger effect = lower value; B-score at 10 µM; 310,000 compounds, 0.92% hits; AID 463111, 2010;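 active = B-score of the integrated calcium signal more than 4 SD below the library mean, with starting fluorescence not abnormally high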;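 note: negative B-score means reduced calcium response which marks RGS4 activation or potentiation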
#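 Material: Inducible-RGS4 HEK293 cells carrying M3 receptor; also added: carbachol at ECmax as muscarinic agonist stimulus; incubation: compound preincubation 20 min at room temperature before agonist; signal: Fluo4-AM (2 µM) calcium-flux fluorescence, kinetic read; measure: integrated calcium ratio converted to B score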
# RGS4 inh: RGS4 inhibitors, primary screen, cell-based, HEK293 M3R inducible RGS4, calcium flux. Fluo-4 calcium flux; stronger effect = higher value; triggered by carbachol at its EC20. 310,000 compounds, 0.45% hits. B-score at 10 µM. AID 463165, 2010;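 active = B-score, a plate-corrected calcium signal, over three deviations above library mean, with baseline fluorescence within five deviations of library mean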;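 note: RGS4 expression induced by doxycycline in cells with stable M3 receptor; B-score is computed from the integrated fluorescence ratio over baseline after carbachol; higher B-score means a larger calcium signal and so more RGS4 inhibition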
# Target sequence (P49798 whole entry, looked up): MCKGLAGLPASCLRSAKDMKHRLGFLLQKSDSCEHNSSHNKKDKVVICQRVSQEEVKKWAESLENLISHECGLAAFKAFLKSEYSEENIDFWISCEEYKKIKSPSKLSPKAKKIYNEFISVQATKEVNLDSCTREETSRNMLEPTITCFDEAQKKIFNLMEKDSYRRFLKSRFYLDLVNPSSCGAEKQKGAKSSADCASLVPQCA
# MrgX1 antag: antagonists of human MrgX1 receptor, primary screen, HEK293 cells, Fluo-4 calcium flux; Mas-related G-protein coupled receptor member X1 (Homo sapiens), Q96LB2; BAM8-22 antagonism; stronger effect = lower value; B-score at 10 µM; AID 588676, 2011; 310,000 compounds, 1.3% hits;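 active = calcium-response B-score plate-corrected more than 3 library SD below zero, starting fluorescence within 5 deviations, no agonist response on first addition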;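 note: peak minus trough fluorescence over baseline after final BAM8-22 challenge near maximal dose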
# The depositor's hits bear a star; i = inactive; . = no result given.
SMILES,MrgX1 agonist,MrgX1 PAM,RGS4 act,RGS4 inh,MrgX1 antag
Cc1ccccc1C(=O)NNC(=O)c1ccc(F)cc1,i,i,i,i,-7.07*
Cc1cc(NC2CCCC2)n2ncc(-c3ccccc3)c2n1,i,i,i,i,i
O=C(O)CC(Cc1ccc(Br)cc1)C(=O)Nc1ccccc1 (stereo not given),i,i,i,i,i
CN(C)c1ccc(/C=N/NC(=O)CN2CCN(c3ccc(F)cc3)CC2)cc1,i,i,i,i,i
COc1ccc(NC(=O)Cn2c(CCC(=O)O)ccc2-c2ccc(C)cc2)cc1,i,i,i,i,i
CC(Oc1ccc(Cl)cc1Cl)C(=O)NNC(=O)C(=O)N1CCCCC1 (stereo not given),i,i,i,i,i
COc1ccccc1-c1nnn(CC#N)n1,i,i,i,i,-7.54*
O=c1cc(-c2ccccc2)c2cc(Cl)c(O)c(CN3CCOCC3)c2o1,i,9.79*,i,i,i
COC(=O)CC1COc2ccccc2N1C(=O)c1ccc(OC)cc1 (stereo not given),i,i,i,i,i
O=C(/C=C/c1ccc(O)c(O)c1)O[C@H](Cc1ccc(O)c(O)c1)C(=O)O,.,.,i,i,.
CC(C)NCC(O)COCCOc1ccc(C(C)(C)C)cc1 (stereo not given),i,i,i,i,-5.23*
COc1ccc(COC(=O)c2sc3nc4n(c(=O)c3c2C)CCC4)cc1,i,i,i,i,i
Cc1ccc(-c2csc(N3CCN(S(=O)(=O)c4ccc5c(c4)NC(=O)CO5)CC3)n2)cc1,i,i,i,i,i
O=C(C1CCN(C2CCN(C/C=C/c3ccccc3)CC2)CC1)N1CCOCC1,i,i,i,i,i
O=C(c1cccs1)c1no[n+]([O-])c1C(=O)c1cccs1,98.7*,i,-6.97*,i,i
CCN(CCCc1ccccc1)CCCc1ccccc1,i,i,i,i,i
Cc1c(C(=O)NCCCN2CCOCC2)sc2nc(-c3ccccc3)cn12,i,i,i,i,-7.3*
COC(=O)[C@@]1(Cc2ccc(OC)cc2)[C@H]2c3cc(C(=O)N4CCCC4)n(Cc4c(CO)[nH]cc(C)c4=O)c3C[C@H]2CN1C(=O)c1ccccc1,i,i,i,i,-5.6*
O=C(NN1C(=O)/C(=C/c2ccc(O)cc2)SC1=S)c1ccccc1O,i,i,i,i,-7.79*
O=C(Cc1cccc2ccccc12)N1CCCc2ccccc21,i,i,i,i,i
Cc1cccc(-n2cnc3cc([N+](=O)[O-])ccc32)c1,i,8.21*,i,i,i
OC1CCN(c2c3c(nc4cc(-c5cccc(F)c5)nn24)CCCC3)CC1,i,i,i,i,i
Cc1c(-c2ccc(OCc3ccccc3)cc2)nc2ccccc2c1C(=O)O,i,i,i,i,i
CC(C)=CCOc1ccc([C@@H]2COc3c(ccc4c3C=CC(C)(C)O4)C2)c(O)c1,i,i,-9.42*,i,i
O=C(CSCC(=O)N1CCCCC1)Nc1nc(-c2cccs2)cs1,i,i,i,i,i
SMILES,MrgX1 agonist,MrgX1 PAM,RGS4 act,RGS4 inh,MrgX1 antag
CCOC(=O)CSc1nc(N)c(C#N)c(-c2ccc(OC)cc2)c1C#N,i,i,i,i,-5.8*
O=C(Nc1ccccc1C(=O)O)c1ccc(NC(=O)c2ccc(Br)o2)cc1,i,i,i,i,i
Cc1ccccc1CN1CCN(C(=O)c2cc(-c3ccncc3)nc3ccccc23)CC1,i,i,-7.09*,i,i
CCc1cc(=O)oc2cc(OC(=O)CN3C(=O)NC4(CCCC4)C3=O)ccc12,i,i,i,i,-6.92*
O=C(CCc1c[nH]c2ccccc12)OCc1ccc(Br)cc1,i,i,i,i,i
O=c1c(Cl)c(N2CCOCC2)cnn1-c1nc2ccccc2[nH]1,i,i,i,i,-7.07*
